Bioassay records: PubChem BioAssay, The Scripps Research Institute Molecular Screening Center
HCV NS3 hel inh – HCV NS3 helicase inhibition; NS3 helicase DNA unwinding, Cy5 molecular beacon fluorescence; inhibition, % at 10.9 µM; 290,000 compounds, 0.56% hits; AID 1800;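 active means inhibition above the mean of all tested compounds plus 3 SD, set per campaign, cut at about 35% in these data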;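 further: 0% = DMSO wells and 100% = thioflavine S control wells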
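test system = hepatitis C virus NS3 helicase domain fragment enzyme | reagent = annealed dual-labelled DNA beacon duplex, ATP-started | times = 1 h at 25 °C | detection = Cy5 fluorescence, 0 and 60 min reads | read-out basis = percent inhibition from t60/t0 fluorescence ratio | control set = DMSO and thioflavine S | replication = one well per compound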
IMP-1 inh – inhibitors of Pseudomonas aeruginosa IMP-1 metallo-beta-lactamase; purified IMP-1, nitrocefin hydrolysis, epi-absorbance fluorescence; 290,000 compounds, 0.45% hits; inhibition, % at 5.6 µM;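 active means inhibition above the mean plus 3 SD of all compounds in the same screening run, cut at about 4.5% in these data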;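 further: 0% = IMP-1 with DMSO and 100% = DMSO wells lacking enzyme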
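system = purified recombinant IMP-1 beta-lactamase | amount = 0.2 nM IMP-1, as dispensed | medium = HEPES buffer pH 7.1 with ZnSO4 and Brij 35 | times = 25 °C, 15 min preincubation, 25 min reaction | detection = plate fluorescence quenching by hydrolysis product, ex 480/em 530 nm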
DNA FID counter – displaces DNA intercalator in HCV helicase counter-screen. inhibition, % at 7.9 µM. DNA fluorescent intercalator displacement, fluorescence. 290,000 compounds, 0.17% hits; in the data active means inhibition above about 37%;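 further: 0% = vehicle and 100% = reference compound; higher means more ethidium bromide displaced from hairpin DNA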
VIM-2 inhibitor – blocks Pseudomonas aeruginosa VIM-2 metallo-beta-lactamase; inhibition, % at 5.6 µM; AID 1527; purified VIM-2, nitrocefin hydrolysis, epi-absorbance fluorescence; 290,000 compounds, 0.89% hits;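 active means inhibition above the mean of all tested compounds plus 3 SD, cutoff set per screening run, cut at about 7.5% in these data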;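 further: red hydrolysis product quenches plate fluorescence so inhibitors raise well fluorescence; 0% = enzyme with DMSO and 100% = DMSO without enzyme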
* hit, by the source's call. In the library only some 1.9% were active in any assay of this set; here they are far more common.

SMILES | HCV NS3 hel inh | IMP-1 inh | DNA FID counter | VIM-2 inhibitor
COc1cccc(CC2(CO)CCCN(Cc3ccc4c(c3)OCCO4)C2)c1 (configuration not stated) | -3 | -4 | 9 | -3
CCOc1ccc(/C=C2/Sc3ccc(C(=O)NCC4CCCO4)cc3N(C)C2=O)cc1OC (configuration not stated) | -19 | 0 | -46 | 8.6*
COc1cc(OC)cc(-c2nc3ccccc3c(=O)n2OC(=O)c2ccc(C)c(C)c2)c1 | 8 | -2 | 2 | -3
CN1CCN(CCCNC(=O)c2ccc3c(Cl)c4c(nc3c2)CCCC4)CC1 | -8 | 0 | 19 | 9.4*
O=C(COC(=O)CCN1C(=O)/C(=C\C=C\c2ccccc2)SC1=S)Nc1cc(F)ccc1F | 21 | 7.9* | -12 | -2
Cc1cccc(N2CCN(CC(=O)Nc3ccc(S(=O)(=O)N4CCOCC4)cc3)CC2)c1C | -23 | 4.5* | -8 | 2
O=C(Oc1ccccc1)c1c(Cl)cccc1P(=O)(O)O | -7 | 1 | 11 | 8.5*
S=c1[nH]nc(-c2ccc(Cl)cc2)n1/N=C/C=C/c1ccco1 | 27 | -3 | -13 | -3
COc1ccc(CNC(=O)[C@H](C)NC(=O)C2CCN(C(=O)[C@@H](N)CCSC)CC2)cc1 | -4 | -3 | -7 | -4
CCOC(=O)c1c[nH]c2c(C(=O)c3ccccc3)cc(Cl)cc2c1=O | 0 | -3 | -26 | 7.7*
Fc1ccc(CSc2ccc3nnc(-c4ccccn4)n3n2)cc1 | 1 | -5 | -18 | 9.3*
CCCN(CCC)Cc1c(C(=O)N/N=C/CCc2ccccc2)nnn1-c1nonc1N | 1 | -3 | -25 | -5
S=c1[nH]nc(COc2ccc3c(c2)OCO3)n1-c1ccccc1 | 6 | -3 | -10 | -3
CCCN(CCC)C(=O)c1cn(C)c2ccc(S(=O)(=O)N3CCCC3)cc2c1=O | 22 | -1 | -25 | -2
S=c1[nH]nc(-c2ccc(Cl)cc2Cl)n1-c1ccccc1 | -1 | -6 | -14 | 1
CCCc1[nH]nc2c1C(c1ccc(OCCN3CCOCC3)c(OCC)c1)C(C#N)=C(N)O2 (configuration not stated) | 0 | -3 | -10 | 8.7*
CCOc1cc(CNn2cnnc2SCC(=O)NC(C)(C)C)ccc1OCC(=O)NC(C)(C)C | -4 | -1 | -29 | -1
CN(CCCNC(=O)c1cc2c(=O)[nH]c3ccccc3c2n1C)Cc1ccccc1 | -4 | -1 | 10 | 8.1*
CC(C)(C)OC(=O)n1cc(/C=N/NC(=O)c2ccco2)c2ccccc21 | -18 | -1 | -25 | -1
O=c1c(Cc2ccccc2)c(O)ccn1Cc1ccco1 | -6 | -2 | 0 | -1
COCCN=c1scc(-c2ccco2)n1/N=C/c1ccc(O)c(O)c1O | 21 | 2 | -16 | 1
COc1ccc(Nc2cc(C(=O)NCCCN3CCN(C)CC3)c3ccccc3n2)cc1 | -26 | -4 | 41* | 0
CC(=O)c1cccc(NS(=O)(=O)c2ccc(-c3cnc(C4CC4)o3)cc2)c1 | -17 | 1 | -25 | 0
CC(O)(CS(=O)(=O)Cc1ccccc1)c1ccccc1Cl (configuration not stated) | 29 | 3 | -15 | 1
CNC(=O)c1cc(NC(=O)CCn2nc(-c3ccccc3)c3ccccc3c2=O)ccc1OC | 2 | -1 | -37 | -1
SMILES | HCV NS3 hel inh | IMP-1 inh | DNA FID counter | VIM-2 inhibitor
COc1ccc(/C=C2\Sc3ccc(C(=O)NCCCN4CCCC4)cc3N(C)C2=O)cc1OC | -64 | -1 | 19 | 11*
FC(F)(F)c1cc(Cl)c2nnc(-c3ccccn3)n2c1 | 2 | -4 | -4 | 8.1*
CCN(CC)C(=O)c1ccc(/C=C/c2c[nH]c3ccccc23)[n+](C)c1 | -2 | 4.8* | -2 | 6
C=CCN(C(=O)Cc1cccs1)c1nc(-c2ccc(S(C)(=O)=O)cc2)cs1 | -12 | 5.3* | -31 | 1
Cn1nccc1C(=O)N1CCN(c2ccccc2F)CC1 | -6 | -2 | -8 | -1
COc1ccc(-c2ccc(C(=S)N3CCN(C(C)=O)CC3)o2)cc1 | 6 | 8.5* | -23 | -2
O=C(/C=C/c1ccccc1)c1cc(Br)ccc(=O)c1O | 20 | 0 | -20 | -2
COCCn1c(C)cc(C(=O)CSc2cc(C)c3ccccc3n2)c1C | 13 | 5.7* | -8 | 0
Cc1cc(O)ccc1C1(c2ccc(O)cc2C)OC(=O)c2ccccc21 | 3 | -2 | -2 | 0
COCCn1c(=N)c(S(=O)(=O)c2ccc(F)cc2)cc2c(=O)n3cccc(C)c3nc21 | 0 | -3 | 1 | 8.9*
Cc1snc(SCc2cccc(Cl)c2)c1C#N | 3 | -2 | -5 | 0
CC(C)(O)CC[C@@H](O)[C@](C)(O)[C@H]1CC[C@@]2(O)C3=CC(=O)[C@@H]4C[C@@H](O)[C@@H](O)C[C@]4(C)[C@H]3CC[C@]12C | 0 | -1 | -9 | -3
O=C1N=c2ccccc2=C1c1[nH]c(=S)[nH]c1O | 15 | -1 | 8 | 2
COc1ccc(C(=O)c2cc([N+](=O)[O-])ccc2N2CCN(C)CC2)cc1 | -21 | -1 | 40* | -1
COc1ccc(C=Nc2cccc3c(=O)[nH][nH]c(=O)c23)c2ccccc12 | -3 | 27* | -4 | -1
Cc1cc(N2CCN(c3cccc(C(F)(F)F)c3)CC2)n2nc(C)nc2n1 | 10 | -3 | -20 | -2
O=C(O)CC/C(=C\c1ccccc1[N+](=O)[O-])c1nc2ccccc2s1 | -21 | -2 | -27 | 8.8*
COc1cc(/C=C2\CCC/C(=C\c3ccc(O)c(OC)c3)C2=O)ccc1O | -9 | 0 | -15 | 11*
COc1cc(NC(=O)Cn2c(C)cc3ccccc3c2=O)cc(OC)c1OC | 1 | 1 | -2 | 2
CSc1nnc(-c2ccccc2)c(-c2ccccc2)n1 | 11 | -4 | -10 | -5
COc1ccc(C(OCC(O)CNCCc2ccccc2)c2ccc(OC)cc2)cc1 (configuration not stated) | -39 | 2 | 41* | -1
O=C(Nc1cccc(-c2ccc3nncn3n2)c1)C(F)(F)F | -7 | -4 | -4 | 8.0*
COc1ccc(C2Nc3cccc4cccc(c34)N2)cc1 | 6 | -1 | 3 | -1
CCOC(=O)c1c(NC(C)=O)sc2c(OCC(O)CN(CC)CC)c(Br)ccc12 (configuration not stated) | -64 | -2 | 16 | 9.3*
CCOC(=O)C1CCCN(C(=O)c2csc(-c3ccc4c(c3)CCO4)n2)C1 (configuration not stated) | -1 | -3 | -32 | 0
SMILES | HCV NS3 hel inh | IMP-1 inh | DNA FID counter | VIM-2 inhibitor
COc1ccc(C(CNC(=O)Cc2c(F)cccc2Cl)N2CCCCC2)cc1 (configuration not stated) | 14 | -2 | 3 | -2
COC(=O)C1CCN(C2=C(NS(=O)(=O)c3ccc(Cl)cc3)C(=O)c3ccccc3C2=O)CC1 | 14 | -1 | 3 | 8.4*
N#CC[C@H](c1ccccc1)N1CCN(Cc2ccccc2)CCC1=O | 8 | -2 | -8 | 1
O=[N+]([O-])c1ccccc1/C=N/OCc1ccccc1 | 0 | -2 | -4 | -1
Clc1ccc(N2COC3c4cccc5cccc(c45)C32)cc1 (configuration not stated) | -4 | 1 | -3 | -4
O=C(CSc1ccc2nnc(-c3cccs3)n2n1)N1CCCC1 | 0 | -5 | -6 | 8.1*
Cc1c(OCC(=O)N2C[C@H]3C[C@@H](C2)c2cccc(=O)n2C3)ccc2c3c(c(=O)oc12)CCC3 | 3 | -2 | -19 | 12*
C=CCNc1nc2ccccc2nc1NS(=O)(=O)c1ccc(OC)cc1 | 11 | -6 | -21 | -5
